Source: PubChem BioAssay (several laboratories)
EBV gp42 inh = Epstein-Barr virus gp42 inhibitors, primary screen, biochemical, uHTS, fluorescence polarization; Fluorescence polarization binding assay, mP read-out; AID 1085, 2008; inhibition, % (tested at 21.74 µM); 220,000 compounds, 0.42% hits; in the data active means inhibition above about 50%
Target sequence (Q1HVG2 whole entry, looked up): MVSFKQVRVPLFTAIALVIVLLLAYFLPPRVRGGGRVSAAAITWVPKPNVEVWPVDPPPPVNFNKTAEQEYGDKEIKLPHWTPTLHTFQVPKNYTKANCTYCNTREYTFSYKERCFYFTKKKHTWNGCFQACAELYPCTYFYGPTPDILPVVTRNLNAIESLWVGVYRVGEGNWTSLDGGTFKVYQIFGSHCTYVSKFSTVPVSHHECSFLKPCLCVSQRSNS
WT yeast gro inh = growth inhibition of WT strain, primary screen, mitochondrial fusion inhibitor project, WT and mutant strains, chemical genetic. 190,000 compounds, 2.1% hits. inhibition, % at 10 µM. AID 1362, 2008. mitochondrial fusion phenotypic screen; in the data active means inhibition above about 58%; tested in S. cerevisiae
MPTP inh = mitochondrial permeability transition pore inhibitors, primary screen, biochemical, isolated mouse mitochondria, absorbance; Ca2+ swelling absorbance, 30 min; inhibition, % at 10 µM; 360,000 compounds, 1.4% hits; AID 602449, 2012;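 active means inhibition of 50% or more, scaled per plate between neutral and stimulator controls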
GRIN3A LBD mod = binders of NR3A ligand-binding domain, primary screen, biophysical, differential scanning fluorimetry, uHTS; NR3A LBD differential scanning fluorimetry, Tm shift; 0% = protein alone, 100% = glycine-bound protein; AID 1259313, 2017; Glutamate receptor ionotropic, NMDA 3A (GRIN3A) ligand-binding domain; Tm shift relative to glycine control, % at 25 µM; 340,000 compounds, 2.5% hits;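 active means melting temperature shift of at least 10% of the positive control shift, at one fixed dose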
TbMetRS inhib = T. brucei MetRS inhibitors, primary screen, biochemical, luminescence. 360,000 compounds, 0.4% hits. methionyl-tRNA synthetase (Trypanosoma brucei brucei). purified T. brucei MetRS, ATP depletion, Kinase-Glo luminescence. inhibition, % at 11.9 µM;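 active means inhibition above a per-plate cutoff of the control wells' mean inhibition plus 3 SD, cut at about 5.5% in these data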
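Test system – parasite MetRS enzyme · Reagent – substrates ATP, L-methionine and bulk Escherichia coli tRNA · Doses – 11.9 µM compound single dose, 0.9% DMSO · Times – 15 min enzyme-compound preincubation, 2 h reaction, 10 min detection, 25 °C · Signal – Kinase-Glo luminescence, ATP depletion format · Controls – DMSO-only wells as low control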
CHOP inhibitor = inhibitors of CHOP promoter induction, primary screen, cell-based, unfolded protein response, luciferase reporter | inhibition, % at 10 µM | 220,000 compounds, 3.8% hits | CHO-K1 CHOP-promoter luciferase, tunicamycin-induced, 15-18 h | AID 2732, 2010;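 active means compounds that reduced the stress-induced luciferase reporter signal by more than about 70% of percent inhibition, limit read from the data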
Numbers stand for hits; 0 = inactive; - = not tested or not shown. In the library only some 6.4% were active in any assay of this set; here they are far more common.

SMILES | EBV gp42 inh | WT yeast gro inh | MPTP inh | GRIN3A LBD mod | TbMetRS inhib | CHOP inhibitor
CNC(=O)CN1C(=O)C2C3C=CC(C3)C2C1=O (stereo not drawn) | 0 | 0 | 0 | 0 | 0 | 77.9
Cc1ccccc1NC(=O)c1nc(S(C)(=O)=O)ncc1Cl | - | - | 0 | 0 | 0 | -
CC(=O)N(C)/C=C1\Sc2ccccc2C1=O | 0 | 0 | 0 | 14 | 0 | 0
C/C(=N\N=C\c1ccccc1F)c1nnn(-c2nonc2N)c1C | 0 | 0 | 0 | 25 | 0 | 0
COc1cc(OC)c(-c2c3cc(O)c(=O)cc-3oc3cc(O)c(O)cc23)cc1OC | 0 | 59 | 0 | 0 | 0 | 0
O=C(/C=C/c1ccccc1)Nc1cccc(C(=O)N2CCCCC2)c1 | - | - | 0 | 0 | 0 | -
Cc1ccc(NC(=O)CSc2ccc(-c3ccccn3)nn2)cc1 | 0 | 0 | 0 | 0 | 0 | 0
CCOc1ccc(NC(=O)[C@@H](NC(=O)c2ccccc2Br)C(C)C)cc1 | 0 | 0 | 0 | 0 | 0 | 0
O=C(COC(=O)/C=C/c1ccc(Cl)cc1)NCCC1=CCCCC1 | 0 | 0 | 0 | 0 | 0 | 77.8
COc1cc(/C=C2/C(=O)ON=C2c2ccccc2)ccc1O | 0 | 0 | 0 | 11 | 0 | 0
Clc1cccc(-c2nc(NCc3cccnc3)c3ccccc3n2)c1 | 0 | 0 | 0 | 22 | 0 | 0
CCCCCCCCn1ccc(=N)cc1 | 0 | - | 0 | 0 | 0 | 0
COc1ccc(-c2nc(N)ncc2Oc2ccccc2Br)c(O)c1 | 0 | 0 | 0 | 0 | 0 | 88
O=C(CSc1nnc(-c2ccc(O)cc2)o1)Nc1ccc2c(c1)OCCO2 | 0 | 0 | 0 | 0 | 0 | 0
CCOC(=O)c1ccc(NC(=O)CN(C)S(=O)(=O)c2ccc(Br)s2)cc1 | 0 | 0 | 0 | 0 | 0 | 77
Cc1ccc(NC(N)=S)cc1 | 0 | 0 | 0 | 0 | 0 | 0
Nc1nonc1-n1nnc(C(=O)N/N=C/C2CC=CCC2)c1CSc1ccccc1 (stereo not drawn) | 0 | - | 0 | 0 | 0 | 0
CCn1c(SCc2ccc(C(=O)Nc3nccs3)cc2)nnc1-c1ccc(N)cc1 | 53 | 0 | 0 | 0 | 0 | 0
Cc1c(C(=O)NCCSCc2ccccc2)cccc1[N+](=O)[O-] | 0 | 0 | 0 | 0 | 0 | 0
Cc1ccc2nc(-c3ccc4c(c3)OCCO4)cn2c1 | 0 | - | 0 | 0 | 0 | 94
Cc1ccc(-c2nc(CSc3nc4ccccc4c(=O)n3CCO)cs2)cc1 | 0 | 60.3 | 0 | 0 | 0 | 0
CC(C(=O)O/N=C(\N)c1ccccn1)c1ccc([N+](=O)[O-])cc1 (stereo not drawn) | - | - | 0 | 0 | 0 | -
CCn1c(C)cs/c1=N\C(=S)Nc1ccccc1C | 0 | 61.8 | 0 | 0 | 0 | 0
CC1(C(=O)O)CCC(C(N)=O)C1(C)C (stereo not drawn) | 0 | - | 0 | 0 | 0 | 0
N#CC1=C(N)N2C(=C(C#N)C1c1ccccc1)Sc1ccccc12 (stereo not drawn) | 90.2 | 0 | - | - | - | 0
SMILES | EBV gp42 inh | WT yeast gro inh | MPTP inh | GRIN3A LBD mod | TbMetRS inhib | CHOP inhibitor
O=C1C(Br)=Cc2cccc3cccc1c23 | 116 | - | 0 | 0 | 0 | 0
Cc1ccc([N+](=O)[O-])cc1-c1ccc(/C=N\n2nnnc2N)o1 | 0 | 0 | 0 | 0 | 0 | 90
O=C(Oc1cccc([N+](=O)[O-])c1)N1CCCCC1 | 0 | 0 | 0 | 0 | 0 | 0
CCOC(=O)N1CCN(C(=O)CSc2ccc(-c3cccc(OC)c3)nn2)CC1 | 0 | 0 | 0 | 0 | 0 | 77
CCOC(=O)C1CCN(C(=O)C2CCN(c3nnc(-n4cccc4)s3)CC2)CC1 | - | - | 0 | 0 | 0 | -
CC(=O)NCc1cccc(CNC(C)=O)n1 | 0 | 0 | 0 | 0 | 0 | 0
O=C(Nc1nc2n(n1)C(c1ccc(Cl)cc1)CC(c1ccc(Cl)cc1)N2)c1ccco1 (stereo not drawn) | 0 | 0 | - | 0 | - | 81
COc1ccc(C2CC(c3ccccc3)n3nc(NC(=O)c4cccs4)nc3N2)cc1 (stereo not drawn) | 69 | 0 | 0 | 0 | 0 | 0
Cc1ccccc1C(=O)Nc1ccc(C(=O)N/N=C/c2ccc(O)cc2)cc1 | - | - | 0 | 28 | 0 | -
O=C1c2sc3nc4c(c(=O)n3c2C(=O)N1c1ccccc1)CCC4 | 0 | 0 | 0 | 0 | 0 | 0
C=CCc1cccc(/C=N/NC(=O)CNc2ccccc2OC)c1O | 0 | 0 | 0 | 13.3 | 0 | 88.6
Cc1ccc2nc(NC(=O)/C=C/c3ccc4c(c3)OCO4)sc2c1 | 0 | 0 | 0 | 36 | 0 | 0
Cc1oc2ccc(OC(=O)c3cccs3)cc2c1C(=O)OC(C)C | 0 | 71 | 0 | 0 | 0 | 0
OC(COc1ccc2ccccc2c1Br)Cn1cnc(-c2ccccc2)c1 (stereo not drawn) | 0 | 88.0 | 0 | 13.6 | 0 | 75.8
COc1ccc(NC(=O)c2ccc3c(c2)NC(=O)CS3)cc1S(=O)(=O)Nc1ccc(Br)cc1 | 0 | 0 | 0 | 0 | 0 | 0
O=C(Cc1ccccc1Cl)Nc1ccc(S(=O)(=O)Nc2nccs2)cc1 | - | - | 0 | 0 | 0 | -
Cc1ccccc1NS(=O)(=O)c1ccc(OCCNS(C)(=O)=O)cc1 | 0 | 0 | 0 | 0 | 0 | 0
COc1ccc(-c2nnc(SCC#CCO)o2)cc1OC | 0 | 0 | 0 | 0 | 0 | 0
Cc1nc2ncnn2c(Nc2ccc3c(c2)OCCO3)c1C | - | - | 0 | 0 | 0 | -
CCCC(=O)Nc1ccc(C=C(C(C)=O)C(C)=O)cc1 | 0 | - | 0 | 0 | 0 | 0
CC(=O)N/N=C/c1cc(C(C)C)cc(/C=N/NC(C)=O)c1O | 71 | 0 | 0 | 0 | 0 | 0
Nc1nonc1-n1nnc(C(=O)N/N=C/c2ccc(OCc3ccccc3F)cc2)c1CN1CCCCC1 | - | - | 0 | 15.7 | 0 | -
COc1ccc(Nc2nc(C)nc3c2nnn3Cc2ccccc2)cc1OC | 0 | 0 | 0 | 0 | 0 | 0
Cc1nc(N2CCN(C)CC2)c2c3c(sc2n1)CCCC3 | - | - | 0 | 0 | 0 | -
COc1ccc(-c2c(C#N)c(N)nc3sc(C(=O)c4ccc(C)cc4)c(N)c23)cc1 | 75 | 0 | 0 | 0 | 0 | 0
Cc1c(NC(=O)CSc2ccc(Cl)cc2)cccc1-c1nc2cc(Cl)ccc2o1 | 0 | 0 | 0 | 18.2 | 0 | 0
